# Assay results: ChEMBL document CHEMBL1649147, “Antistaphylococcal activity of dihydrophthalazine antifolates, a family of novel antibacterial drugs” (2009)
# How the values were obtained:
# Assay type in all cases: functional
# [1] = test system: Staphylococcus epidermidis; assay: Antibacterial activity against methicillin-susceptible coagulase-negative Staphylococcus epidermidis 057 after 50 passages by agar dilution method
# How it was run: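 Daily serial passage for up to 50 days at 35°C for 24 h in 1 ml MHB. Each transfer used 10 µl from the tube nearest the MIC (1–2 dilutions below) with the same turbidity as the drug-free control. MICs were measured by agar dilution, with changes given as log2 steps.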
# Staphylococcus aureus [2] = assay: Antibacterial activity against vancomycin-resistant Staphylococcus aureus VRS1 after 15 passages by agar dilution method
# How it was run: (§1)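 Daily serial passage for up to 50 days at 35°C for 24 h in 1 ml MHB. […] Each transfer used 10 µl from the tube nearest the MIC (1–2 dilutions below) with the same turbidity as the drug-free control. […] MICs were measured by agar dilution, with changes given as log2 steps.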
# Staphylococcus aureus [3] = assay: Antibacterial activity against methicillin-resistant and vancomycin-resistant Staphylococcus aureus VRS1 after 15 passages by agar dilution method; how it was run: as §1
# [4] = test system: Staphylococcus epidermidis; assay: Antibacterial activity against coagulase-negative Staphylococcus epidermidis 225 after 50 passages by agar dilution method
# How it was run: (§2)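 Serial passage under drug. Inoculum was ~1 × 10^6 CFU/ml from overnight MHA growth, in 1 ml MHB at 35°C for 24 h. Drug ranged from 4 log2 steps above to 3 log2 steps below the MIC. […] MIC change is given as log2 steps.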
# [5] = test system: Staphylococcus epidermidis; assay: Antibacterial activity against coagulase-negative Staphylococcus epidermidis 057 after 15 passages by agar dilution method; how it was run: as §2
# [6] = test system: Staphylococcus epidermidis; assay: Antibacterial activity against coagulase-negative Staphylococcus epidermidis 225 after 38 passages by agar dilution method; how it was run: as §2
# [7] = test system: Staphylococcus epidermidis; assay: Antibacterial activity against methicillin-resistant, Linezolid non-susceptible coagulase-negative Staphylococcus epidermidis 345 after 33 passages by agar dilution method; how it was run: as §1
# [8] = test system: Staphylococcus epidermidis; assay: Antibacterial activity against methicillin-susceptible coagulase-negative Staphylococcus epidermidis 057 after 15 passages by agar dilution method; how it was run: as §1
# Staphylococcus aureus [9] = assay: Antibacterial activity against methicillin-resistant and vancomycin-resistant Staphylococcus aureus VRS1 after 25 passages by agar dilution method; how it was run: as §1
# [10] = test system: Staphylococcus epidermidis; assay: Antibacterial activity against methicillin-resistant, vancomycin-intermediate coagulase-negative Staphylococcus epidermidis 225 after 36 passages by agar dilution method; how it was run: as §1
# [11] = test system: Staphylococcus epidermidis; assay: Antibacterial activity against coagulase-negative Staphylococcus epidermidis 225 after 36 passages by agar dilution method; how it was run: as §2
smiles,measurement,setting,value
COc1ncc(C2c3ccccc3C=NN2C(=O)/C=C/c2cc(Cc3cnc(N)nc3N)cc(OC)c2OC)cn1 (stereo unspecified),MIC,[1],128 µg/mL
same,MIC,Staphylococcus aureus [2],> 128 µg/mL
same,MIC,Staphylococcus aureus [3],> 128 µg/mL
same,MIC,[4],128 µg/mL
COc1cc(Cc2cnc(N)nc2N)cc(/C=C/C(=O)N2N=Cc3ccccc3C2c2cnc(N(C)C)nc2)c1OC (stereo unspecified),MIC,[5],> 128 µg/mL
same,MIC,[6],> 128 µg/mL
same,MIC,[7],> 128 µg/mL
same,MIC,[8],> 128 µg/mL
COc1cc(Cc2cnc(N)nc2N)cc(/C=C/C(=O)N2N=Cc3ccccc3C2c2cnc(N3CCOCC3)nc2)c1OC (stereo unspecified),MIC,Staphylococcus aureus [9],> 128 µg/mL
same,MIC,[10],> 128 µg/mL
same,MIC,[11],> 128 µg/mL
